Screens from PubChem BioAssay.
Shown are actives, neighbours in structure and some others; about 1.7% of the full set was active somewhere.
PLC-beta3 inh: inhibitors of human phospholipase C beta3; 370,000 compounds, 0.18% hits; Purified PLC-beta3, fluorogenic substrate, fluorescence; Q01970; inhibition, % at 12.2 µM; in the data active means inhibition above about 11%;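 further: 0% = median of compound wells on plate and 100% = full blocker control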
UCH37 DUB inh: blocks the human deubiquitinase UCH37. Q9Y5K5. purified proteasome/UCH37, Ub-AMC cleavage fluorescence. inhibition, % (concentration not given with the values). 330,000 compounds, 0.33% hits;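 active means mean inhibition over replicate wells above about 20%, limit read from the data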;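 further: 0% = compound-free wells with enzyme and 100% = wells lacking proteasome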
Target sequence (Q9Y5K5 whole entry, looked up): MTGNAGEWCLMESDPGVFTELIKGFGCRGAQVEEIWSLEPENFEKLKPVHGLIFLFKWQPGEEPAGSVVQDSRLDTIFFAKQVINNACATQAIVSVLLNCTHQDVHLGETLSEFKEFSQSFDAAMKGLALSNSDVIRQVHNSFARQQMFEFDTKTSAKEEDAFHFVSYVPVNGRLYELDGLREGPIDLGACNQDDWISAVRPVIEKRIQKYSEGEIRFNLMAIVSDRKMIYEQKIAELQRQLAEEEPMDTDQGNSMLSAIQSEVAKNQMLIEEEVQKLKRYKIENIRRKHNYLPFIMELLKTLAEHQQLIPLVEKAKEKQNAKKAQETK
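Schedule: 30 min plus 25 min, room temperature / Material: human UCH37 within purified proteasomes / Technique: AMC fluorescence intensity at 355/460 nm / Buffer or medium: pH 7.4 Tris-HCl (50 mM) with ovalbumin, ATP-MgCl2, DTT / Controls: wells without proteasome as full block, compound-free enzyme plus substrate as uninhibited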
PLCg1 inh: PLC-gamma1 (human) inhibition, primary screen. P19174. 370,000 compounds, 0.84% hits. AID 720700. purified PLC-gamma1, fluorogenic substrate, fluorescence. inhibition, % at 12.2 µM; in the data active means inhibition above about 9.5%
Rpn11 inh: Rpn11 (human) deubiquitinase inhibition; O00487; human 26S proteasome, Ub4-pepOG fluorescence polarization; 20S core pre-blocked with epoxomicin; inhibition, % at 20 µM; 360,000 compounds, 0.59% hits; AID 588493;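 active means inhibition at 20 µM, scaled to each plate's controls, above about 33%, limit read from the data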
Target sequence (O00487 whole entry, looked up): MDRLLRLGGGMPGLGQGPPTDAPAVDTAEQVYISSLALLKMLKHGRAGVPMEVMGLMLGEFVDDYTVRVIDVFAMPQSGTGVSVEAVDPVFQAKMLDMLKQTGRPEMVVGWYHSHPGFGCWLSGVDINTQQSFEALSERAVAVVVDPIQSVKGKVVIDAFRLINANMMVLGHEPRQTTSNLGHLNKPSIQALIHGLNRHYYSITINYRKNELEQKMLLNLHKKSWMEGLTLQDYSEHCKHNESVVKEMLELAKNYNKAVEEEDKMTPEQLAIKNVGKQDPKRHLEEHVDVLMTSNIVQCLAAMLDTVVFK
The depositor's hits bear a star; nt = not tested or not shown; + = active, no number; ! = not confirmed by another sample.

SMILES	PLC-beta3 inh	UCH37 DUB inh	PLCg1 inh	Rpn11 inh
COc1cccc(C=NNC(=O)CC(=O)NCCc2ccccc2)c1OC	nt	-9	nt	nt
NC1=NC(=Nc2cccc(S(N)(=O)=O)c2)c2ccccc21	-4	6	2	5
COc1ccc(C2N(Cc3ccccc3)CC(=O)N2N=C(C)c2ccccc2)cc1 (stereo not drawn)	nt	1	nt	nt
CN(C)CCOC(=O)C1(c2ccccc2)CCOCC1	0	20*!	-6	-4
CC[C@H]1C=C[C@@H](C(C(=O)OC)C(=O)OC)CN1C(C)=O	4	nt	25*	-9
CCNC(=O)C1(C)CCN(C(=O)c2cc(OC)c(OC)c(OC)c2)C1 (stereo not drawn)	1	nt	-1	0
CC(=O)Cn1c(C(F)(F)F)nc2ccccc21	1	0	-3	1
O=C(NN=Cc1cccs1)c1cccc(S(=O)(=O)Nc2ccc(Cl)cc2)c1	nt	3	nt	nt
CCS(=O)(=O)c1nn2c(N)c(/C=C3/C=CC(=O)C(OC)=C3)c(=O)nc2s1	-1	22*	-1	nt
COc1ccc(/C=N/n2cncn2)cc1Cn1cc([N+](=O)[O-])cn1	-4	nt	1	-1
CC1(C(=O)NCc2cccc(C(F)(F)F)c2)CCN1Cc1cc2ccccc2o1 (stereo not drawn)	-8	nt	1	1
CCOc1ccc(N=Nc2c(=O)[nH]n3c(=O)c4c([nH]c23)CCCC4)cc1	0	25*	2	10
CCC1C/C(=C\c2cc(OC)c(OC)cc2OC)C(=O)/C(=C/c2cc(OC)c(OC)cc2OC)C1 (stereo not drawn)	nt	-1	nt	102*
CC(Cn1ncc(N2CCOCC2)c(Cl)c1=O)=NO	nt	3	nt	nt
COc1cccc(C2=N/C(=C\N(C)C)C(=O)O2)c1	4	25*	5	5
COc1cc2c(cc1OC)C(c1cccs1)N(C(=O)c1cccnc1)CC2 (stereo not drawn)	4	-1	9.9*	-4
CCCNC(=O)CC(C)=NNC(=O)C(=O)Nc1ccccn1	nt	2	nt	nt
O=C(NN=Cc1ccccn1)c1cc(-c2ccc(Br)s2)[nH]n1	nt	3	nt	nt
O=C(NC1CCCCC1)C1CCCN1S(=O)(=O)c1ccc(F)cc1 (stereo not drawn)	-3	nt	1	0
COC(C/C=C\[C@H](O)[C@@H](C)OCc1ccccc1)OC	12*	-1	3	-2
Cc1cc(C)c(S(=O)(=O)N=C2C=C(Sc3ncn[nH]3)C(=O)c3ccccc32)cc1C	nt	31*	nt	nt
CC(=O)c1c(C)oc2ccc(NS(=O)(=O)c3ccc(O)c(C(=O)O)c3)cc12	4	3	11*	0
O=C(NN=Cc1cccc(OC(=O)c2ccco2)c1)c1ccc(F)cc1	nt	2	nt	nt
CCN(CC)c1ccc(C(=O)c2ccccc2C(=O)O)c(O)c1	-7	20*	0	-4
CN(C)c1ccc(N/C=C/C(=O)c2ccc(F)cc2)cc1	nt	6	nt	46*
SMILES	PLC-beta3 inh	UCH37 DUB inh	PLCg1 inh	Rpn11 inh
CC(=O)N(C)C1=C(O)c2ccccc2C(=O)C1=O	0	9	-3	6
O=C1SC(SC(=Nc2ccccc2)Nc2ccccc2)C(=O)N1c1ccccc1 (stereo not drawn)	14*	4	0	-2
CCn1c(O)c(N=Nc2ccc(Cl)c(C(=O)O)c2)c2ccccc21	-39	20*	-19	0
CC(=N/N=C1/NC(=O)C(CC(=O)Nc2ccc(C)c(Cl)c2)S1)C(C)(C)C (stereo not drawn)	nt	2	nt	nt
CCCCc1n[nH]c2c1C(=NO)CC(C)(C)C2	nt	1	nt	nt
CC1(C(=O)NS(=O)(=O)c2cccs2)CCN1C(=O)c1ccccc1 (stereo not drawn)	4	nt	3	-7
CN1/C(=C/C=C/c2n(C)c3cc([N+](=O)[O-])c([N+](=O)[O-])cc3[n+]2C)C(C)(C)c2ccccc21	13*	nt	9.7*	15
COc1ccc(C(=O)c2nccc3cc(OC)c(OC)cc23)cc1OC	nt	48*	nt	-2
CCCC12CN3CCN(CC(C3)C1=NNC(=O)c1ccc(C(C)(C)C)cc1)C2	nt	5	nt	nt
COc1cccc(-c2c(C(=O)NN=Cc3cccs3)nnn2-c2nonc2N)c1	nt	3	nt	nt
CCc1cc2c(SCC(=O)c3ccc(Cl)s3)ncnc2s1	0	2	10*	5
COCCN=c1scc(-c2cc(OC)c(OC)c(OC)c2)n1N=Cc1c(C)[nH]c2ccccc12	nt	3	nt	nt
COCCNC(=O)C(c1ccc(C)cc1)N(Cc1ccccc1)C(=O)CCC(=O)Nc1ccccn1 (stereo not drawn)	-10	0	0	-1
CC(=NO)c1ccc2c3ccccc3n(C)c2c1	nt	-50	nt	nt
O=C1CC(c2ccc3c(c2)OCO3)CN1 (stereo not drawn)	4	27*	3	2
Cc1cccc(C(=O)Oc2coc(CSc3nnc(NC(=O)C4CC4)s3)cc2=O)c1	6	-1	1	-10
COC(=O)c1ccc(CSc2nnc(N)s2)cc1	-1	3	0	3
COc1ccc(CNC(=S)NN=Cc2ccncc2)cc1	nt	34*	nt	nt
COc1cc(N=Nc2cccc(S(N)(=O)=O)c2)c2ccccc2c1N	-23	10	-14	92*
CCc1nnc(NC(=O)C2CCCN(c3nc4ccccc4s3)C2)s1 (stereo not drawn)	-88	-3	11*	-2
COc1ccc2c(c1)c(C(=O)CN1CCC3(CC1)OCCO3)c(C)n2C	-4	27*	-7	-5
Cc1ccc(S(=O)(=O)N2CCN(C(=O)Cc3ccc(S(=O)(=O)N4CCOCC4)s3)CC2)cc1	-12	3	0	2
O=C(/C=C/c1ccc(Cl)cc1)N(Cc1ccccc1)c1ccccn1	3	27*	0	5
CCOC(=O)NN=C1CCc2ccccc21	nt	1	nt	nt
COc1ccc(S(=O)(=O)N2CCCCCC2)cc1NC(=O)Cc1cc(OC)c(OC)c(OC)c1	0	6	-2	1
SMILES	PLC-beta3 inh	UCH37 DUB inh	PLCg1 inh	Rpn11 inh
CN=C1S/C(=C\c2ccc(O)c(OC)c2)C(=O)N1C	-68	12	-47	12
CCN1C(=O)/C(=C\N(C)C)S/C1=N\S(=O)(=O)c1ccc(C)cc1	7	nt	3	2
O=C(NN=Cc1ccc(Cl)cc1Cl)c1ccc2nc[nH]c2c1	nt	4	nt	nt
C=CCOc1ccc(/C(O)=C2\C(=O)C(=O)N(CCN(C)C)C2c2cccs2)cc1 (stereo not drawn)	-4	24*	-3	1
COCCCNC(=O)C[C@H]1C[C@@]2(C(=O)OC)C(=C[C@H](C(C)C)O[C@@H]2C2CC2)N(Cc2ccccc2)C1=O	-1	nt	1	nt
O=C(NCCCO)/C(=C/c1ccc(-c2cccc([N+](=O)[O-])c2)o1)NC(=O)c1ccccc1	-6	22*	2	-2
CCOC(=O)Cc1c(C)nc(N)[nH]c1=O	-2	0	1	2
CC1CC(=O)c2c(cc3c(-c4c(O)cc(O)c5c(O)c6c(cc45)OC(C)CC6=O)c(O)cc(O)c3c2O)O1 (stereo not drawn)	nt	22*	nt	3
CC1(c2cccc(Br)c2)NC(=O)N(CC(=O)Nc2cccnc2Cl)C1=O (stereo not drawn)	-1	3	10*	-2
CC/C(C)=N\NC(=O)CNC(=O)c1ccc(Cl)cc1Cl	-2	nt	-4	1
Fc1cc2ncn(Cc3ccccc3)c2cc1F	-2	25*	-1	-3
COc1ccc(NC(=O)Cn2nnc(C(=O)NCc3ccccc3)c2N)cc1Cl	7	6	-3	10
